Experimental data reported in ChEMBL document CHEMBL5303300, “EUbOPEN Chemogenomics Library - Multiplex” (2023).
Several values for one entry are separate records, joined by “and”; a condition that tells them apart may be missing. Equal entries are not always repeated.

Tests used:
Type in all cases: toxicity, cell-based
Fibroblast = assay: Multiplex assay against human fibroblast; conditions: number of replicates 2
Procedure, shortened: (§1)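 Imaging took place on a CQ1 microscope at 37°C and 5% CO2 once compound had been added to live cells stained at seeding with Hoechst33342, BioTracker Green Microtubule Cytoskeleton Dye, MitoTracker Red and Annexin V Alexa Fluor 680. CellPathfinder machine-learning gating classed cells as Hoechst high-intensity objects or normal cells, classed normal cells as having healthy, pyknosed or fragmented nuclei, and classed pyknosed cells as mitotic or apoptotic. Tubulin, mitochondrial-mass and membrane-permeability phenotypes are per cents of the healthy-nucleus cells.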

HEK-293T = assay: Multiplex assay against HEK293T; conditions: human, number of replicates 2; procedure, shortened: as §1
U2OS = assay: Multiplex assay against U2OS; conditions: human, number of replicates 2; procedure, shortened: as §1
[1] = 12 h, 1 µM, compound concentration 1 uM
[2] = 12 h, 10 µM, compound concentration 10 uM
[3] = 24 h, 1 µM, compound concentration 1 uM
[4] = 24 h, 10 µM, compound concentration 10 uM
[5] = 48 h, 1 µM, compound concentration 1 uM
[6] = 48 h, 10 µM, compound concentration 10 uM

## O=C(NCc1ccc(F)cc1)N1CCN2C(=O)OC(c3ccccc3)(c3ccccc3)C2C1 (configuration not stated)
Fibroblast; [1]
  Population Apoptotic (%): 41% and 22%
  Population Fragmented Nuclei (%): 12% and 10%
  Population Healthy Nuclei (%): 71% and 75%
  Population Hoechst High Intensity Objects (%): 0%
  Population Membrane Permeable-Phenotype (%): 10% and 5%
  Population Mitochondria Different-Phenotype (%): 2% and 1%
  Population Mitotic Cells (%): 58% and 77%
  Population Normal (%): 99%
  Population Pyknosed Nuclei (%): 15% and 14%
  Population Tubulin-Different-Phenotype (%): 20% and 13%
  Total Cell Count: 252
Fibroblast; [2]
  Population Apoptotic (%): 58% and 35%
  Population Fragmented Nuclei (%): 14% and 9%
  Population Healthy Nuclei (%): 69% and 77%
  Population Hoechst High Intensity Objects (%): 0%
  Population Membrane Permeable-Phenotype (%): 9% and 14%
  Population Mitochondria Different-Phenotype (%): 3%
  Population Mitotic Cells (%): 41% and 65%
  Population Normal (%): 100% and 99%
  Population Pyknosed Nuclei (%): 15% and 12%
  Population Tubulin-Different-Phenotype (%): 69% and 59%
  Total Cell Count: 153 and 155
Fibroblast; [3]
  Population Apoptotic (%): 59% and 46%
  Population Fragmented Nuclei (%): 13% and 15%
  Population Healthy Nuclei (%): 72% and 73%
  Population Hoechst High Intensity Objects (%): 0%
  Population Membrane Permeable-Phenotype (%): 6% and 3%
  Population Mitochondria Different-Phenotype (%): 1% and 0%
  Population Mitotic Cells (%): 40% and 53%
  Population Normal (%): 100%
  Population Pyknosed Nuclei (%): 14% and 10%
  Population Tubulin-Different-Phenotype (%): 19% and 12%
  Total Cell Count: 253 and 276
Fibroblast; [4]
  Population Apoptotic (%): 65% and 50%
  Population Fragmented Nuclei (%): 12%
  Population Healthy Nuclei (%): 68% and 75%
  Population Hoechst High Intensity Objects (%): 0% and 1%
  Population Membrane Permeable-Phenotype (%): 7% and 2%
  Population Mitochondria Different-Phenotype (%): 9% and 7%
  Population Mitotic Cells (%): 34% and 50%
  Population Normal (%): 99% and 98%
  Population Pyknosed Nuclei (%): 19% and 12%
  Population Tubulin-Different-Phenotype (%): 61% and 48%
  Total Cell Count: 153 and 151
Fibroblast; [5]
  Population Apoptotic (%): 62% and 69%
  Population Fragmented Nuclei (%): 15% and 10%
  Population Healthy Nuclei (%): 74% and 79%
  Population Hoechst High Intensity Objects (%): 0%
  Population Membrane Permeable-Phenotype (%): 7% and 3%
  Population Mitochondria Different-Phenotype (%): 0%
  Population Mitotic Cells (%): 37% and 30%
  Population Normal (%): 100%
  Population Pyknosed Nuclei (%): 10% and 9%
  Population Tubulin-Different-Phenotype (%): 11% and 5%
  Total Cell Count: 259 and 265
Fibroblast; [6]
  Population Apoptotic (%): 45% and 83%
  Population Fragmented Nuclei (%): 15% and 12%
  Population Healthy Nuclei (%): 69% and 75%
  Population Hoechst High Intensity Objects (%): 0% and 1%
  Population Membrane Permeable-Phenotype (%): 5%
  Population Mitochondria Different-Phenotype (%): 2%
  Population Normal (%): 100% and 98%
  Population Pyknosed Nuclei (%): 15% and 12%
  Population Tubulin-Different-Phenotype (%): 53% and 43%
  Total Cell Count: 156 and 150
HEK-293T; [1]
  Population Apoptotic (%): 56% and 58%
  Population Fragmented Nuclei (%): 5% and 3%
  Population Healthy Nuclei (%): 82% and 77%
  Population Hoechst High Intensity Objects (%): 8% and 6%
  Population Membrane Permeable-Phenotype (%): 6% and 1%
  Population Mitochondria Different-Phenotype (%): 18% and 19%
  Population Mitotic Cells (%): 43% and 41%
  Population Normal (%): 91% and 93%
  Population Pyknosed Nuclei (%): 11% and 19%
  Population Tubulin-Different-Phenotype (%): 76% and 63%
  Total Cell Count: 761 and 454
HEK-293T; [2]
  Population Apoptotic (%): 72% and 41%
  Population Fragmented Nuclei (%): 2%
  Population Healthy Nuclei (%): 75% and 85%
  Population Hoechst High Intensity Objects (%): 7% and 4%
  Population Membrane Permeable-Phenotype (%): 5% and 3%
  Population Mitochondria Different-Phenotype (%): 34% and 53%
  Population Mitotic Cells (%): 27% and 58%
  Population Normal (%): 92% and 95%
  Population Pyknosed Nuclei (%): 21% and 12%
  Population Tubulin-Different-Phenotype (%): 93% and 97%
  Total Cell Count: 433 and 482
HEK-293T; [3]
  Population Apoptotic (%): 36% and 63%
  Population Fragmented Nuclei (%): 8% and 5%
  Population Healthy Nuclei (%): 83%
  Population Hoechst High Intensity Objects (%): 7% and 9%
  Population Membrane Permeable-Phenotype (%): 5% and 2%
  Population Mitochondria Different-Phenotype (%): 4% and 8%
  Population Mitotic Cells (%): 63% and 36%
  Population Normal (%): 92% and 90%
  Population Pyknosed Nuclei (%): 7% and 11%
  Population Tubulin-Different-Phenotype (%): 51% and 38%
  Total Cell Count: 1157 and 707
HEK-293T; [4]
  Population Apoptotic (%): 70% and 54%
  Population Fragmented Nuclei (%): 2% and 4%
  Population Healthy Nuclei (%): 83% and 85%
  Population Hoechst High Intensity Objects (%): 9% and 5%
  Population Membrane Permeable-Phenotype (%): 6% and 3%
  Population Mitochondria Different-Phenotype (%): 31% and 55%
  Population Mitotic Cells (%): 29% and 45%
  Population Normal (%): 90% and 94%
  Population Pyknosed Nuclei (%): 14% and 10%
  Population Tubulin-Different-Phenotype (%): 90% and 94%
  Total Cell Count: 529 and 537
HEK-293T; [5]
  Population Fragmented Nuclei (%): 16% and 10%
  Population Healthy Nuclei (%): 80% and 86%
  Population Hoechst High Intensity Objects (%): 9%
  Population Membrane Permeable-Phenotype (%): 8% and 3%
  Population Mitochondria Different-Phenotype (%): 0% and 1%
  Population Mitotic Cells (%): 91% and 68%
  Population Normal (%): 90%
  Population Pyknosed Nuclei (%): 2% and 3%
  Population Tubulin-Different-Phenotype (%): 30% and 21%
  Total Cell Count: 2926 and 1423
HEK-293T; [6]
  Population Apoptotic (%): 45% and 43%
  Population Fragmented Nuclei (%): 5% and 8%
  Population Healthy Nuclei (%): 87% and 85%
  Population Hoechst High Intensity Objects (%): 6%
  Population Membrane Permeable-Phenotype (%): 6% and 10%
  Population Mitochondria Different-Phenotype (%): 39% and 15%
  Population Mitotic Cells (%): 55% and 56%
  Population Normal (%): 93%
  Population Pyknosed Nuclei (%): 6% and 5%
  Population Tubulin-Different-Phenotype (%): 93% and 82%
  Total Cell Count: 655 and 824
U2OS; [1]
  Population Apoptotic (%): 80% and 46%
  Population Fragmented Nuclei (%): 11% and 2%
  Population Healthy Nuclei (%): 69% and 86%
  Population Hoechst High Intensity Objects (%): 3% and 0%
  Population Membrane Permeable-Phenotype (%): 0% and 3%
  Population Mitochondria Different-Phenotype (%): 0% and 1%
  Population Mitotic Cells (%): 20% and 53%
  Population Normal (%): 96% and 100%
  Population Pyknosed Nuclei (%): 19% and 10%
  Population Tubulin-Different-Phenotype (%): 61% and 62%
U2OS; [2]
  Population Apoptotic (%): 62% and 43%
  Population Fragmented Nuclei (%): 7% and 4%
  Population Healthy Nuclei (%): 71% and 86%
  Population Hoechst High Intensity Objects (%): 0%
  Population Membrane Permeable-Phenotype (%): 22% and 24%
  Population Mitochondria Different-Phenotype (%): 22% and 17%
  Population Mitotic Cells (%): 37% and 56%
  Population Normal (%): 100% and 99%
  Population Pyknosed Nuclei (%): 21% and 9%
  Population Tubulin-Different-Phenotype (%): 88% and 60%
U2OS; [3]
  Population Apoptotic (%): 47% and 81%
  Population Fragmented Nuclei (%): 2% and 8%
  Population Healthy Nuclei (%): 88% and 58%
  Population Hoechst High Intensity Objects (%): 0% and 2%
  Population Membrane Permeable-Phenotype (%): 2% and 5%
  Population Mitochondria Different-Phenotype (%): 0%
  Population Mitotic Cells (%): 52% and 18%
  Population Normal (%): 100% and 97%
  Population Tubulin-Different-Phenotype (%): 72% and 45%
U2OS; [4]
  Population Apoptotic (%): 75% and 72%
  Population Fragmented Nuclei (%): 2% and 6%
  Population Healthy Nuclei (%): 64% and 78%
  Population Hoechst High Intensity Objects (%): 0%
  Population Membrane Permeable-Phenotype (%): 37% and 16%
  Population Mitochondria Different-Phenotype (%): 45% and 36%
  Population Mitotic Cells (%): 25% and 28%
  Population Normal (%): 100%
  Population Pyknosed Nuclei (%): 32% and 15%
  Population Tubulin-Different-Phenotype (%): 83% and 53%
U2OS; [5]
  Population Apoptotic (%): 37% and 90%
  Population Healthy Nuclei (%): 90% and 62%
  Population Hoechst High Intensity Objects (%): 0% and 1%
  Population Membrane Permeable-Phenotype (%): 1% and 9%
  Population Mitochondria Different-Phenotype (%): 0%
  Population Normal (%): 100% and 98%
  Population Pyknosed Nuclei (%): 6% and 18%
  Population Tubulin-Different-Phenotype (%): 86% and 48%
U2OS; [6]
  Population Apoptotic (%): 75% and 73%
  Population Fragmented Nuclei (%): 7% and 5%
  Population Healthy Nuclei (%): 57% and 75%
  Population Hoechst High Intensity Objects (%): 0%
  Population Membrane Permeable-Phenotype (%): 12% and 20%
  Population Mitochondria Different-Phenotype (%): 37% and 19%
  Population Mitotic Cells (%): 25% and 26%
  Population Normal (%): 100%
  Population Pyknosed Nuclei (%): 35% and 18%
  Population Tubulin-Different-Phenotype (%): 68% and 42%
